IDH1 R132H inh: inhibitors of IDH1 R132H reductase, primary screen, biochemical, plate reader, single point; Isocitrate dehydrogenase [NADP] cytoplasmic (Homo sapiens), O75874; diaphorase/resazurin fluorescence, 60 min; inhibition, % at 10 µM; 70,000 compounds, 0.18% hits; AID 624101, 2012; in the data active = inhibition above about 34%; inconclusive = no clear call, values can overlap the other calls; inactive = below about 11%;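 also: 0% = DMSO and 100% = no enzyme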
Target sequence (O75874 whole entry R132H): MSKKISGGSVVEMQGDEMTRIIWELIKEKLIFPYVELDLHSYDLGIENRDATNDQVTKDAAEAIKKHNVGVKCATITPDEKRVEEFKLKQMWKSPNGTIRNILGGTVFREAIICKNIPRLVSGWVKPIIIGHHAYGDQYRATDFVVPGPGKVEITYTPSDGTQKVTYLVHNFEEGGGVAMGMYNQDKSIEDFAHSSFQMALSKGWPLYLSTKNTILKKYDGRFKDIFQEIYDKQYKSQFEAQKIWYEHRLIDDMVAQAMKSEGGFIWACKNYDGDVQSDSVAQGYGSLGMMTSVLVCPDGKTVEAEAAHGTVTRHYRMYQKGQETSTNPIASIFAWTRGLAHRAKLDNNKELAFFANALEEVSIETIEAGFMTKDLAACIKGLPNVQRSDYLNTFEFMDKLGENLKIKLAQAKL
Pf Dd2 inh: P. falciparum Dd2 growth inhibitors, primary screen, SYBR Green fluorescence, single dose replicates | 72 h; active compounds read low | AID 1159554, 2015 | 94,000 compounds, 2.3% hits | activity change, % at 10 µM; in the data active = activity change below about -80%; inconclusive = no clear call, values can overlap the other calls
GASC1 inh: inhibitors of GASC-1 (KDM4C) histone demethylase, primary screen, biochemical, single concentration HTS | Lysine-specific demethylase 4C (Homo sapiens), Q9H3R0 | inhibition, % at 12.5 µM | 96,000 compounds, 0.15% hits | GST-KDM4C 2-372, H3K9me3 peptide, LANCE TR-FRET;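 active = mean replicate inhibition above about 25%, with at least 55% of replicates also reaching it, limit read from the data, passing the limit was not always enough; inconclusive = only one of those two conditions met; inactive = neither condition met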
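Compound: one test concentration per compound; Material: GST-GASC-1 enzyme fragment 2-372; Amount: GASC-1 enzyme at 10 nM final in reaction; Also added: H3K9me3 peptide substrate, Fe(II), 2-oxoglutarate; Technique: LANCE TR-FRET; Times: 30 min demethylation and 1 h detection at room temperature.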
Tcruzi prolif: T. cruzi intracellular proliferation inhibitors, primary screen, cell-based, beta-gal Tulahuen parasites, NIH3T3 host, luminescence. T. cruzi beta-gal in NIH3T3, GalScreen luminescence, 90 h. inhibition, % at 8.34 µM. 77,000 compounds, 5.9% hits;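 active = mean inhibition above about 93%, with at least 55% of replicates each passing it, limit read from the data, passing the limit was not always enough; inconclusive = only one of those two conditions holds; inactive = neither condition holds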
* marks the source's active call; other numbers are inactive results; ? = inconclusive; . = not tested or not shown. Compounds with a hit are over-represented: about 5.8% of the library has one in this group of screens.

SMILES | IDH1 R132H inh | Pf Dd2 inh | GASC1 inh | Tcruzi prolif
O=C(Nc1ccc(F)cc1)N1C[C@@H]2[C@H](c3ccccc31)[C@@H](CO)N2Cc1ccccc1Cl | . | -11.0 | -0.2 | -32.0
CCC(=O)N1CC2(CN(C(=O)Nc3ccc(F)cc3)C2)c2c([nH]c3cc(OC)ccc23)[C@H]1CO | . | -52.0 | -0.6 | .
Cc1c(NC(=O)CCN2C(=O)c3ccccc3C2=O)cccc1C(=O)O | 0.4 | . | . | .
C[C@@H]1CCCCO[C@@H](CN(C)CC2CCCCC2)[C@@H](C)CN([C@@H](C)CO)C(=O)c2cc(NC(=O)Nc3cccc4ccccc34)ccc2O1 | . | -82.1* | -3.4 | 121.3
COc1ccc2c3c([nH]c2c1)[C@@H](CO)N(Cc1ccccc1)CC31CN(C(=O)Cc2ccccc2)C1 | . | -84.1* | . | .
O=C(Nc1cccc([N+](=O)[O-])c1)Nc1nn(Cc2ccc(Cl)c(Cl)c2)cc1Cl | 0.3 | . | . | .
O=C(CCN1CCCCC1)NCC[C@H]1CC[C@H](NC(=O)Cc2cccnc2)[C@H](CO)O1 | 79.7* | 10.0 | 74.8* | 15.4
C[C@@H]1CCCCO[C@@H](CN(C)C(=O)Nc2ccc3c(c2)OCO3)[C@H](C)CN([C@@H](C)CO)C(=O)c2cc(NS(=O)(=O)c3ccccc3)ccc2O1 | . | -1.2 | 0.6 | 50.0
COc1cccc(-c2ccc([C@H]3[C@H]4CN(C(=O)c5ccc6c(c5)OCO6)CCCCN4[C@H]3CO)cc2)c1 | . | -46.8 | -3.6 | 75.7
C/C=C/c1ccc2c(c1)[C@@H]1[C@@H](CCN1S(=O)(=O)c1ccccc1C)[C@H](CO)N2 | . | -85.6* | -1.9 | .
COCC#Cc1ccc([C@H]2[C@H](CO)N3C(=O)CN(C(=O)CN4CCOCC4)C[C@@H]23)cc1 | . | -85.3* | 1.7 | .
Cc1nnc(N2C(=O)C(=O)C(C(=O)c3ccco3)C2c2cccc(Oc3ccccc3)c2)s1 (centres undefined) | 0.8 | . | . | .
C[C@@H]1CN([C@@H](C)CO)C(=O)c2cc(NC(=O)Nc3cccc4ccccc34)ccc2O[C@@H](C)CCCCO[C@@H]1CN(C)C(=O)C1CCCCC1 | . | -88.1* | -1.4 | 95.9
COc1ccc2c3c([nH]c2c1)[C@@H](CO)N(Cc1cc(F)ccc1F)CC31CCN(C(C)=O)CC1 | . | -83.0* | -1.5 | .
COCC(=O)N1CC2(C1)CN(Cc1cccc(Cl)c1)[C@@H](CO)c1[nH]c3cc(OC)ccc3c12 | . | -92.5* | -0.3 | .
C[C@H]1CCCCO[C@H](CN(C)CC2CC2)[C@@H](C)CN([C@@H](C)CO)C(=O)c2cc(NC(=O)Nc3ccc(C(F)(F)F)cc3)ccc2O1 | . | -85.2* | . | 50.3
COc1ccc(CN(C)C[C@@H]2Oc3c(NC(=O)CCCCCC(=O)Nc4ccccc4N)cccc3C(=O)N([C@@H](C)CO)C[C@H]2C)cc1 | . | -90.3* | -2.1 | .
C[C@H]1CN([C@@H](C)CO)C(=O)c2c(c3ccccc3n2C)-c2ccccc2CO[C@H]1CN(C)S(=O)(=O)c1ccc([N+](=O)[O-])cc1 | . | -89.2* | 6.5 | .
C[C@@H]1CCCCO[C@H](CN(C)CC2CCCCC2)[C@H](C)CN([C@@H](C)CO)C(=O)c2cc(NS(C)(=O)=O)ccc2O1 | 1.5 | . | 0.7 | -42.1
C[C@H]1CN([C@@H](C)CO)C(=O)c2c(c3ccccc3n2C)-c2ccccc2CO[C@H]1CN(C)Cc1ccc(-c2ccccc2)cc1 | . | -88.0* | -1.1 | .
CCCC#Cc1cnc2c(c1)C(=O)N([C@H](C)CO)C[C@@H](C)[C@H](CN(C)C(=O)Nc1cc(F)ccc1F)O2 | -0.2 | -81.3* | 7.7 | 54.2
CSc1nc(SCC(=O)Nc2cccc(C)c2)c2c3c(sc2n1)CCCC3 | 0.1 | . | . | .
COc1ccc(S(=O)(=O)N(C)C[C@@H]2Oc3ccc(NC(=O)CCCCCC(=O)Nc4ccccc4N)cc3CC(=O)N([C@@H](C)CO)C[C@@H]2C)cc1 | 4.4 | -92.3* | -1.0 | 29.5
C[C@H]1CN([C@@H](C)CO)C(=O)c2cc(/C=C/c3ccccc3)cnc2O[C@@H]1CN(C)Cc1ccncc1 | -2.6 | -31.9 | 3.7 | 85.2
C[C@@H]1CCCCO[C@@H](CN(C)C(=O)Nc2cccc3ccccc23)[C@@H](C)CN([C@@H](C)CO)C(=O)c2cc(NC(=O)Nc3cccc4ccccc34)ccc2O1 | . | -83.3* | -0.3 | 26.2
SMILES | IDH1 R132H inh | Pf Dd2 inh | GASC1 inh | Tcruzi prolif
C[C@@H]1CN([C@@H](C)CO)S(=O)(=O)c2ccc(-c3ccccc3)cc2O[C@H]1CN(C)Cc1ccncc1 | 1.5 | -28.8 | -1.7 | ?
C[C@@H]1CCCCO[C@H](CN(C)C(=O)Nc2ccccc2)[C@@H](C)CN([C@H](C)CO)C(=O)c2cc(NC(=O)C3CCCCC3)ccc2O1 | 0.3 | -10.5 | 0.2 | 55.9
C[C@@H]1CN([C@H](C)CO)C(=O)c2cccc(NC(=O)CCCCCC(=O)Nc3ccccc3N)c2O[C@@H]1CN(C)Cc1ccc(Oc2ccccc2)cc1 | 0.1 | -90.6* | 1.4 | .
C[C@@H]1CCCCO[C@H](CN(C)C(=O)Nc2ccc3c(c2)OCO3)[C@@H](C)CN([C@H](C)CO)C(=O)c2cc(NC(=O)Nc3ccc(C(F)(F)F)cc3)ccc2O1 | . | -42.3 | 1.0 | 93.4
CCCN(C)C[C@H]1OCCCC[C@@H](C)Oc2ccc(NS(=O)(=O)c3ccc(C)cc3)cc2C(=O)N([C@H](C)CO)C[C@H]1C | . | -89.3* | -4.7 | 75.2
COc1ccc(CN(C)C[C@H]2OCCCC[C@@H](C)Oc3ccc(NC(=O)Nc4ccc(C(F)(F)F)cc4)cc3C(=O)N([C@@H](C)CO)C[C@H]2C)cc1 | . | -87.5* | . | 56.4
CC(C)c1ccc(NC(=O)Cn2cc([N+](=O)[O-])cn2)cc1 | -0.4 | . | . | .
CCC(=O)N1CCC2(CC1)CN(Cc1cc(F)ccc1F)[C@@H](CO)c1[nH]c3cc(OC)ccc3c12 | . | -90.2* | -0.7 | .
O=C(COc1ccc([N+](=O)[O-])cc1)Nc1ccc2oc(-c3cc(F)c(F)cc3Cl)nc2c1 | 0.2 | . | . | .
C[C@H]1CN([C@@H](C)CO)C(=O)c2c(c3ccccc3n2C)-c2ccccc2CO[C@@H]1CN(C)Cc1cccc(O)c1 | . | -88.5* | -1.5 | .
CO[C@@H]1CN(C)C(=O)c2cc(NC(=O)C3CC3)ccc2OC[C@H](C)N(Cc2cc(F)ccc2F)C[C@@H]1C | 0.1 | -71.2 | 1.0 | 61.1
C[C@@H]1CCCCO[C@@H](CN(C)C(=O)Nc2ccc3c(c2)OCO3)[C@@H](C)CN([C@@H](C)CO)C(=O)c2cc(NC(=O)Nc3ccc(F)cc3)ccc2O1 | 1.7 | -82.8* | -0.4 | 24.9
COc1cccc(NC(=O)N(C)C[C@@H]2Oc3cc(C#Cc4ccncc4)ccc3S(=O)(=O)N([C@H](C)CO)C[C@H]2C)c1 | . | -55.0 | 0.7 | -55.0
NC(=O)CSc1nnc(-c2ccncc2)n1-c1cccc(C(F)(F)F)c1 | 2.7 | . | . | .
CO[C@H]1CN(C)C(=O)c2ccc(NS(=O)(=O)c3cccc(F)c3)cc2OC[C@@H](C)N(Cc2cc(F)ccc2F)C[C@H]1C | 0.4 | -9.0 | 1.5 | .

Bioassay records: PubChem BioAssay, Broad Institute
